# High-throughput results as filed in PubChem.
# Sampled rows, rich in hits. Any-hit rate of the full collection: about 1.2%.
# G6PDH counter: L. mesenteroides G6PDH inhibition counter-screen; Purified L. mesenteroides G6PDH, diaphorase/resazurin coupled fluorescence, 45 min; inhibition, % at 5 µM; 200,000 compounds, 0.12% hits; in the data active = inhibition above about 50%
# Diaph inh CS: inhibits diaphorase or chemically oxidizes, flagging diaphorase assay artifacts; AID 1217; 190,000 compounds, 0.69% hits; diaphorase resazurin-to-resorufin fluorescence, NADH, 16 min; bacterial (C. kluyveri) enzyme, not human; inhibition, % at 20 µM;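 active = primary screen inhibition at 20 µM above a set limit, cut at about 50% in these data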;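 also: plate controls were DMSO with full reaction for no effect and wells lacking NADH for full effect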
#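 Assay system – diaphorase enzyme from Clostridium kluyveri · Amount – diaphorase 0.14 U/mL (working solution) · Times – reaction incubation of 16 min at room temperature · Controls – No-NADH positive control and DMSO neutral control · Signal – resorufin fluorescence 544/590 nm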
# PfGluPho inh: PfG6PD (Plasmodium falciparum) enzyme inhibition. PfGluPho enzyme, NADPH resazurin-diaphorase fluorescence. inhibition, % at 20 µM. 350,000 compounds, 0.78% hits;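 active = inhibition reaching at least a set limit at 20 µM in the primary screen, cut at about 59% in these data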;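 also: 0% = DMSO wells with substrate and 100% = DMSO wells lacking glucose-6-phosphate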
# HKDC1 inh: HKDC1 (human) hexokinase inhibition. Q2TB90. inhibition, % at 20 µM. recombinant HKDC1, G6PDH/diaphorase resazurin coupled fluorescence. 340,000 compounds, 0.16% hits. AID 493160;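 active = inhibition above about 35% when tested at 20 µM, limit read from the data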;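 also: plate controls were DMSO wells with enzyme for no effect and DMSO wells lacking enzyme for full effect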
# Target sequence (Q2TB90 whole entry, looked up): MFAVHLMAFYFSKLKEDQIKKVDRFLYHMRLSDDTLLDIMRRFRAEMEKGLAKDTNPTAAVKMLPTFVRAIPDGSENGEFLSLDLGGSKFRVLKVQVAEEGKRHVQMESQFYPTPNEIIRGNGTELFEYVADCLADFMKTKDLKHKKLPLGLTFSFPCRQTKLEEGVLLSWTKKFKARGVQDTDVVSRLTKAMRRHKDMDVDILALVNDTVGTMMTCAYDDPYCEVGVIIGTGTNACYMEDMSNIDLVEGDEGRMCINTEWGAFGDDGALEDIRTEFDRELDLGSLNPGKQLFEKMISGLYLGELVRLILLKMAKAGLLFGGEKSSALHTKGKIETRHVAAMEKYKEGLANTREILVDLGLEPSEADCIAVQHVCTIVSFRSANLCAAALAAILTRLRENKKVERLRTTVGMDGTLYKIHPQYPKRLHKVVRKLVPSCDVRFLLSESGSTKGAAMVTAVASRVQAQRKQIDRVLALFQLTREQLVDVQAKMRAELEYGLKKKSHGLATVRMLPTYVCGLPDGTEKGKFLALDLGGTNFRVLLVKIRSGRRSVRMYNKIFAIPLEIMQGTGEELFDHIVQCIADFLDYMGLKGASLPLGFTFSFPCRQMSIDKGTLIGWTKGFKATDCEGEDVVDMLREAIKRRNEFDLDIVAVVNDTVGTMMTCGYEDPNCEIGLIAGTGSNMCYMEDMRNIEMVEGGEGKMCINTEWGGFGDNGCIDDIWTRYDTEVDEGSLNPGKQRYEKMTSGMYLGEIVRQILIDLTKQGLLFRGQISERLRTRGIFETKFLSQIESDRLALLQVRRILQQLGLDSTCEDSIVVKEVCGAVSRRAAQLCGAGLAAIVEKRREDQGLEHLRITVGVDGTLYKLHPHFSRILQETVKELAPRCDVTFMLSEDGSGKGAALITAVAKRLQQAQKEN
#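 Material – in-house recombinant HK5 (HKDC1) enzyme · Quantity – HKDC1 at 5 µg/mL · Buffer or medium – pH 8.0 Tris buffer with 10 mM MgCl2 · Reagent – glucose with 1 mM ATP · Dosing – single 20 µM dose · Times – reaction time 90 min, room temperature, protected from light · Technique – resorufin fluorescence at 613 nm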
# PfGluPho conf: PfG6PD inhibition, single-dose confirmed; inhibition, % at 20 µM; 2,400 compounds, 34% hits; shares compounds with PfGluPho inh; AID 504753; recombinant PfGluPho, NADPH-diaphorase-resazurin fluorescence;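 active = inhibition of at least 50% at 20 µM in any single replicate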;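 also: 0% = DMSO with substrate and 100% = DMSO lacking glucose-6-phosphate substrate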
# Diaph ctr 10uM: diaphorase inhibition or oxidation at 10 uM NADPH | 820 compounds, 39% hits | diaphorase-coupled resazurin reduction, fluorescence, NADPH 10 uM | shares compounds with PfGluPho inh | inhibition, % at 20 µM | AID 504862;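 active = average inhibition reaching 50% or more with the compound at 20 µM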;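 also: resorufin red fluorescence formed as diaphorase reduces resazurin using NADPH; 0% = DMSO with enzyme and 100% = DMSO without enzyme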
# Diaph ctr 30uM: diaphorase inhibition or oxidation at 30 uM NADPH; Diaphorase/resazurin coupled assay, resorufin fluorescence; shares compounds with PfGluPho inh; inhibition, % at 20 µM; 820 compounds, 29% hits; AID 504863;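 active = inhibition averaging 50% or more, tested at 20 µM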;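 also: 0% = DMSO with enzyme and 100% = DMSO wells lacking diaphorase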
# * hit, by the source's call; / = not tested or not shown.
SMILES,G6PDH counter,Diaph inh CS,PfGluPho inh,HKDC1 inh,PfGluPho conf,others
COc1c(O)c(O)c2oc(-c3ccccc3)cc(=O)c2c1OC,21.2,48.7,98.0*,8.2,79.3*,Diaph ctr 10uM=67.0*;Diaph ctr 30uM=30.0
NC(=S)NN=Cc1nccc2c(N)cccc12,/,/,100.3*,/,48.7,
N=c1n(CCN2CCOCC2)c2ccccc2n1CC(=O)c1ccc(Cl)c(Cl)c1,10.7,3.4,113.8*,-1.0,0.9,
Cc1ccc(C)c(NC(=S)Nc2cccc3cnccc23)c1,40.1,55.4*,101.0*,19.5,-2.0,
CN(C(=O)COC(=O)CSc1ccc(C(N)=O)cc1[N+](=O)[O-])C1CCCCC1,/,/,2.1,-3.3,/,
O=C(Nc1ccc(Cc2ccncc2)cc1)c1cccc([N+](=O)[O-])c1,9.9,19.5,5.7,-8.4,/,
CCCOc1cc(N)ccc1C(=O)OCCN(CC)CC,/,/,-6.6,-7.1,/,
Cc1[nH]c2ccccc2c1/C=N/NC(=O)c1cccc(Br)c1,/,/,18.6,3.1,/,
O=C(COc1ccc2ccc(=O)oc2c1)Nc1cccc(S(=O)(=O)N2CCCCC2)c1,/,/,-5.0,-3.6,/,
Cc1nn(C)c(C(=O)N/N=C/c2cccc(Oc3ccccc3)c2)c1Br,/,/,144.6*,5.2,89.3*,Diaph ctr 10uM=79.8*;Diaph ctr 30uM=71.0*
O=C1c2ccccc2C(Nc2ccc3c(c2)OCO3)N1Cc1ccco1 (centres undefined),5.7,31.1,61.1*,7.0,38.5,
O=C(NCCc1ccccc1)C1CCC(CNS(=O)(=O)c2ccc(F)cc2)CC1 (centres undefined),/,/,11.4,-3.7,/,
Cc1nc(NS(=O)(=O)c2ccccc2)sc1C(=O)N/N=C/c1ccccc1,/,/,74.1*,-1.9,43.0,
Cc1cc2cc(C(c3nnnn3Cc3ccccc3)N3CCc4ccccc43)c(=O)[nH]c2cc1C (centres undefined),20.2,42.0,29.7,3.1,/,
Cc1ccc(NC(=O)c2ccc(-n3cccn3)c([N+](=O)[O-])c2)cc1C,6.6,0.3,77.2*,-2.2,15.6,
COc1ccc2cc(CN(Cc3ccco3)C(=S)NCC3CCCO3)c(=O)[nH]c2c1 (centres undefined),21.6,/,66.7*,-4.6,14.1,
Oc1ccc(CN2CCc3ccccc3C2)c2cccnc12,-24.7,48.3,-15.0,-7.5,/,
NC(=S)NN=Cc1nccc2c(C(F)(F)F)cccc12,/,/,16.9,/,/,
COc1ccc(-c2cn3cc(C)ccc3n2)cc1F,7.8,-3.2,107.0*,-4.5,73.0*,Diaph ctr 10uM=64.4*;Diaph ctr 30uM=54.1*
CC1CCN(S(=O)(=O)c2nnc(NC(=O)c3cccc(Cl)c3)s2)CC1,/,/,86.2*,7.3,41.6,
Cc1ccc(Cl)cc1NC(=O)c1cc2ccccc2cc1O,/,/,61.1*,-2.1,3.9,
O=c1c2ccccc2sn1-c1ccc(Cl)cc1,/,/,125.5*,/,106.0*,Diaph ctr 10uM=-4.9;Diaph ctr 30uM=15.7
Cc1ccc(C)c(CN2C(=O)COc3ccccc32)c1,/,/,-1.0,-4.1,/,
O=C(CCCOc1ccc(Cl)cc1Cl)N/N=C/c1cccc([N+](=O)[O-])c1,-6.5,7.5,112.4*,17.4,69.3*,Diaph ctr 10uM=58.9*;Diaph ctr 30uM=48.0
Cc1ccc2cccc(CC(=O)NN)c2c1,/,/,-15.8,/,/,
SMILES,G6PDH counter,Diaph inh CS,PfGluPho inh,HKDC1 inh,PfGluPho conf,others
CC(=NNC(=S)N1CCN(c2ccccn2)CC1)c1ccccn1,/,/,83.6*,-21.1,29.7,
O=C(COC(=O)CSc1ccc(Cl)cc1)Nc1ccc2[nH]c(=O)[nH]c2c1,/,/,-8.5,0.3,/,
Cc1cc(C)nc(NS(=O)(=O)c2ccc(NS(=O)(=O)c3ccc(F)c(F)c3)cc2)n1,/,/,-33.1,/,/,
Nc1ccc2nc(-c3ccc(Cl)cc3)[nH]c2c1,4.0,9.5,35.4,9.9,/,
CCN(CC)c1ccc(NC(=O)c2ccccc2)cc1S(=O)(=O)Nc1ccccc1OC,5.8,21.9,73.8*,-13.6,31.2,
Cc1ccc2cc(CCNC(=O)c3ccc(S(=O)(=O)N4CCOCC4)cc3)c(=O)[nH]c2c1,/,/,28.4,19.8,/,
Cc1ccc2nc3c(cc(S(=O)(=O)c4ccccc4)c(=N)n3C3CCCC3)c(=O)n2c1,/,/,69.3*,2.1,34.2,
Cc1ccc(-n2sc3ccccc3c2=O)cc1,-9.1,11.9,114.8*,14.6,100.6*,Diaph ctr 10uM=-23.4;Diaph ctr 30uM=-22.9
C[C@H](NC(=O)[C@H]1N2C(=O)c3ccccc3C2SC1(C)C)C(=O)NCC1CCCO1 (some centres undefined),/,/,2.6,-3.8,/,
O=C(CNc1ccc2c(c1)OCO2)N/N=C\c1cn(Cc2ccccc2)c2ccccc12,8.2,20.7,66.9*,-4.3,50.6*,Diaph ctr 10uM=-9.6;Diaph ctr 30uM=16.4
CC(=O)OCCn1c([N+](=O)[O-])cnc1C=[N+]([O-])C1CCCCC1,/,/,-0.6,/,/,
Cc1ccc(OCc2occc2C(=O)O)cc1,/,/,-13.2,-1.0,/,
CCCNC(=S)Nc1ccc(Oc2ccccc2)cc1,-3.2,23.6,3.7,-9.9,/,
Cc1ccc(NCCCn2cnc3c(OCc4ccccc4)ncnc32)cc1C,/,/,28.9,3.6,/,
CC(NC(=O)c1ccc([N+](=O)[O-])o1)C1CC2CCC1C2 (centres undefined),/,/,-2.3,2.8,/,
O=C(NCO)c1cccnc1,/,/,-1.5,-4.1,/,
Cc1ccc(S(=O)(=O)/N=C/c2c(O)ccc3ccccc23)cc1,/,/,17.4,32.7,/,
Cc1ccccc1-c1nc2c3ccccc3nc(=S)n2[nH]1,/,/,-6.9,-16.2,/,
Cc1c(N)cc2c(c1N)C(C)(C)CC2(C)C,/,/,83.1*,24.4,45.7,
N#Cc1ccccc1Sc1ccccc1N,3.7,15.4,2.3,4.6,/,
C=CCc1c(C)[nH]c2c(OC)cccc2c1=S,-0.4,20.6,62.0*,-5.4,36.2,
Cc1ccc(C)c(OCC(=O)N2CCN(c3ncccn3)CC2)c1,/,/,-0.7,2.5,/,
O=C(c1ccc(S(=O)(=O)Nc2ccccc2F)cc1)N1CCN(c2ccccc2O)CC1,/,/,-10.3,8.2,/,
C=CCN(CC=C)C(=S)NC(=O)c1ccc([N+](=O)[O-])cc1,-4.3,15.8,85.7*,-5.7,-7.4,
C=CCN(CC=C)C(=O)c1c(OC)cccc1OC,3.3,11.9,-9.0,-10.5,/,
CCOC(=O)c1sc(=S)n(C)c1NC(=O)c1cccc(Br)c1,/,/,41.6,-5.3,/,
CC(C)NC(=S)NNc1nc2ccccc2s1,2.8,22.3,73.6*,-3.9,22.0,
CC(C)Oc1ccccc1C1CC(=O)Nc2cc3c(cc21)OCO3 (centres undefined),2.4,22.9,80.5*,15.1,39.6,
COC1=C(N)C(=O)c2nc(C)ccc2C1=O,/,/,108.6*,31.5,93.2*,Diaph ctr 10uM=49.0;Diaph ctr 30uM=56.8*
CN=c1sc2c(n1C)C(=O)c1ccccc1C2=O,/,/,72.2*,23.8,17.7,
